Sampled rows, rich in hits. Any-hit rate of the full collection: about 3.9%.
ABCB6 inh 2 – ABCB6 transporter inhibitors, primary screen, K562-ABCB6 cells, flow cytometry, MLPCN library. K562-ABCB6 porphyrin accumulation, 1 h; stronger effect = lower value. 360,000 tested, 0.19% active. fluorescence ratio to DMSO, % at 10 µM. AID 602162, 2011. ATP-binding cassette sub-family B member 6 (Homo sapiens), Q9NP58;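 active = fluorescence ratio to DMSO below 75%, the collection mean minus 3 SD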;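 note: signal is porphyrin accumulated inside mitochondria; 100% equals median channel fluorescence of DMSO control wells; lower ratio means ABCB6 inhibition with less porphyrin fluorescence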
SR-BI DiI inh – inhibitors of SR-BI mediated HDL lipid uptake, primary screen, ldlA[mSR-BI] cells, fluorescence, single point; AID 488896, 2010; Scavenger receptor class B member 1 (Mus musculus), Q61009; inhibition, % at 12.5 µM; 320,000 tested, 0.96% active; ldlA[mSR-BI] CHO cells, DiI-HDL uptake fluorescence, 3 h;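 active = mean replicate inhibition of at least 70% and a set share of replicates each scoring 70 or more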;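 note: 0% = median of neutral control wells and 100% = median of positive control wells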
Target sequence (Q61009 whole entry, looked up): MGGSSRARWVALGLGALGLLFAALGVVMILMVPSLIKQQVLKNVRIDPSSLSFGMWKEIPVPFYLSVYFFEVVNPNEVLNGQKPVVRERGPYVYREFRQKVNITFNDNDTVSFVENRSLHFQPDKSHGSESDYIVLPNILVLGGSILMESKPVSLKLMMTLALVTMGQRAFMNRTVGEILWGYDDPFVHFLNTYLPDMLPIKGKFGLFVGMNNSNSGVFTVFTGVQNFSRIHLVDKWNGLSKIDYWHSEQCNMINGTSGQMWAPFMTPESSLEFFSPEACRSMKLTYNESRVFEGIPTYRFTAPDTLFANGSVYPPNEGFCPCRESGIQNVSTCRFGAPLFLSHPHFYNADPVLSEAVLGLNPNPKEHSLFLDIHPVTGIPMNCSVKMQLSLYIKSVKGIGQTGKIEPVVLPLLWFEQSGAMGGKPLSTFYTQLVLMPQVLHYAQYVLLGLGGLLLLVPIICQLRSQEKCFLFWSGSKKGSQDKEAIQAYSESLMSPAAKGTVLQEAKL
FXN GAA850 act – FXN promoter activators, primary screen, cell-based, luciferase luminescence, HEK293 lucGAA850; HEK293 lucGAA850 FXN promoter luciferase reporter, 24 h; percent of 10 µM SAHA response; activation, % at 6 µM; 360,000 tested, 0.56% active; AID 540364, 2011;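 active = activation above the average of all compounds screened plus 3 SD, cutoff fixed separately per campaign, cut at about 7.5% in these data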;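 note: 0% = DMSO wells and 100% = 10 µM SAHA wells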
AHR activator – AHR activators, primary screen, cell-based, luminescence, luciferase reporter, human; AHR-responsive luciferase reporter cells; activation, % at 5 µM; 320,000 tested, 2.5% active; in the data active = activation above about 47%;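 note: 0% = vehicle wells and 100% = reference agonist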
HIF act – HIF pathway transcriptional activators, primary screen, cell-based, U2OS HRE-luciferase, luminescence; U2OS HRE-luciferase reporter; normalized: DMSO 0%, desferrioxamine 100%; activation, % at 7.5 µM (by protocol); 300,000 tested, 0.32% active; AID 1910, 2009;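 active = mean activation of at least 10% of the iron chelator positive control signal, with at least half of replicates also reaching 10%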
SR-BI DiI-HDL act – activators of SR-BI mediated DiI-HDL uptake, primary screen, ldlA[mSR-BI] CHO cells, DiI fluorescence; 3 h; 100 = double the neutral-control signal; AID 504775, 2011; activation, % at 12.5 µM; 320,000 tested, 0.096% active;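 active = mean replicate activation of at least 60% and every replicate at or above 60%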;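 note: 0% = median plate neutral-control signal and 100% = twice that signal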
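Material: SR-BI-overexpressing, LDLR-lacking CHO cells; schedule: compound exposure 3 h, 37 °C; reagent: DiI-labelled HDL at 10 µg/mL final; technique: bottom-read fluorescence, 550/595 nm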
* marks the source's active call; other numbers are inactive results; / = no result given.

SMILES	ABCB6 inh 2	SR-BI DiI inh	FXN GAA850 act	AHR activator	HIF act	SR-BI DiI-HDL act
CCOc1cc(C(=O)Nc2cccc(C(C)=O)c2)ccc1OCC(=O)N1CCCCC1	97.0	74.4*	0.8	4.6	-0.3	-74.4
COc1cc(NC(=O)c2ccccc2Cl)ccc1NC(=O)c1ccco1	99.0	81.2*	3.9	15.3	2.5	-81.2
O=C(CCC(=O)N1CCN(c2ccc(F)cc2)CC1)N1CCN(c2ccc(F)cc2)CC1	99.0	52.3	-1.4	-0.3	0.5	-52.3
O=C(N/N=C/c1ccco1)c1cccc(NC(=O)c2cccc(Cl)c2)c1	104.0	64.5	1.1	54.6*	0.7	-64.5
C=CCN(CC=C)CC(=O)Nc1cccc(Oc2cnccn2)c1	99.0	4.1	-0.1	7.3	0.9	-4.1
N#Cc1cc2ccccc2nc1SCC(=O)NC1CC1	92.0	6.6	3.7	64.0*	0.9	-6.6
COC(=O)N/N=C/c1cn(CCOc2ccc(OC)cc2)c2ccccc12	91.0	55.6	-0.3	22.3	0.3	-55.6
O=C(CSc1ccsc1[N+](=O)[O-])NCCc1ccccc1	97.0	-2.0	0.5	48.3*	0.4	2.0
COc1ccc(-c2csc(NC(=S)NC(=O)/C=C/c3ccco3)n2)cc1Br	99.0	24.1	-0.7	0.8	0.5	-24.1
O=C(O)c1ccccc1C(=O)NCc1cccnc1	105.0	10.9	-0.2	5.8	0.1	-10.9
CCOc1ccc(NC(=O)CN(C)C(=O)c2ccc(OCc3ccccc3)c(OC)c2)cc1OCC	97.0	59.6	1.1	8.1	-44.8	-59.6
Cc1ccc2nc(N3CCN(c4cccc(C)c4C)CC3)c3nnnn3c2c1	105.0	9.4	3.8	14.5	0.0	-9.4
CCOC(=O)C1CCN(C(=O)COc2ccc(Cl)cc2Cl)CC1	97.0	-13.7	0.3	-2.3	-0.3	13.7
CCOc1ccc(NC(=O)CN(C)C(=O)c2cc([N+](=O)[O-])ccc2Sc2ccccc2)cc1OCC	103.0	76.7*	-0.9	/	/	-76.7
O=C(NC1CC1)c1ccccc1NC(=O)c1ccccc1OC(F)F	99.0	/	0.5	/	/	/
COc1ccc(CN(C)CC(=O)Nc2ccc(SC(F)F)cc2)cc1OC	100.0	9.0	-0.7	3.4	57.4*	-9.0
CCOc1nc(Nc2ccc(OC)c(Cl)c2)nc(N2CCN(c3ccc(OC)cc3)CC2)n1	102.0	78.9*	-0.8	7.0	-0.2	-78.9
O=C(COc1ccc(/C=N/NC(=O)c2cc3ccccc3o2)cc1Cl)Nc1ccccc1	91.0	74.5*	0.5	-0.4	1.3	-74.5
CCn1c(SCC(=O)c2ccc3ccccc3c2)nnc1-c1ccco1	96.0	-10.5	4.7	77.8*	-1.0	10.5
CCC(=O)Nc1nc2c(OC)ccc(OC)c2s1	98.0	1.5	1.3	68.5*	-0.2	-1.5
COC(=O)c1cn(CC(=O)N2CCCCCC2)c2ccccc12	99.0	8.0	-1.0	4.0	-0.6	-8.0
CCc1noc(C)c1C(=O)NCCc1ccc(S(N)(=O)=O)cc1	105.0	10.2	-2.7	1.9	0.1	-10.2
COc1ccc(NC(=O)COC(=O)CNS(=O)(=O)c2ccc(F)c(F)c2F)cc1OC	100.0	9.7	0.7	-0.6	-0.3	-9.7
CCCOc1cccc(C2C(C(=O)c3ccco3)=C(O)C(=O)N2CCCn2ccnc2)c1 (centres undefined)	99.0	-5.2	-0.7	10.6	39.0*	5.2
Cc1cc(/C=N/n2c(COc3ccccc3C)nc3ccccc3c2=O)c(O)c([N+](=O)[O-])c1	147.0	144.1*	2.4	13.1	7.3	-144.0
SMILES	ABCB6 inh 2	SR-BI DiI inh	FXN GAA850 act	AHR activator	HIF act	SR-BI DiI-HDL act
CCCCCCn1nc(C(=O)Nc2nc3c(s2)CCCC3)c2ccccc2c1=O	95.0	-5.0	0.0	6.0	10.3*	5.0
Clc1ccc2nc(-c3cccc(SC4CCCCC4)c3)c(NCc3ccccc3)n2c1	109.0	42.8	-1.3	24.2	-1.3	-42.8
Cc1cc2n(n1)SC(Nc1cccc3ccccc13)N2 (centres undefined)	88.0	17.1	3.7	53.2*	3.0	-17.1
Cc1ccc(C(=O)NNC2=Nc3cccc4cccc2c34)cc1	96.0	22.4	-0.5	78.8*	0.0	-22.4
Cc1ccc(C(=O)Nc2sc3c(c2C(=O)NCc2ccco2)CCCC3)cc1	96.0	66.8	6.0	15.1	-0.3	-66.8
Cc1ccc(C)c(C(=O)Cn2ncc(Cl)c(Cl)c2=O)c1	100.0	-2.9	6.2	3.4	-1.3	2.9
CCOC(=O)c1ccccc1NC(=O)c1ccc2c(=O)n3c(nc2c1)CCCCC3	101.0	/	1.9	-3.2	-0.1	/
C=CCOc1ccc(/C=C2\SC(N)=NC2=O)cc1OC	107.0	21.2	1.6	12.6	11.8*	-21.2
COc1ccccc1/C=N/NC(=O)c1sc(C)nc1C	99.0	31.6	1.2	28.0	0.0	-31.6
O=C(COc1ccc(Br)cc1)NCCNC(=O)c1cccnc1	102.0	-8.0	0.0	13.7	0.4	8.0
Cc1cccnc1NC(=O)CNC(=O)c1sc2ccccc2c1Cl	97.0	-20.2	1.2	12.0	/	20.2
O=C(c1cccc2ccccc12)C1CCCN(C(=O)C2CCOCC2)C1 (centres undefined)	96.0	/	1.5	3.4	0.5	/
Cc1occc1C(=O)N1CCCC(N2CCN(c3cccc(C(F)(F)F)c3)CC2)C1 (centres undefined)	97.0	16.2	-1.5	13.4	0.4	-16.2
COc1ccccc1C(=O)COC(=O)c1cc([N+](=O)[O-])ccc1N1CCOCC1	101.0	85.1*	0.8	0.4	-0.1	-85.1
c1ccc2c3n(nc2c1)CCCCO3	94.0	-15.5	-0.6	4.9	/	15.5
C(=N\Nc1nc(-c2ccccc2)cs1)/c1ccco1	94.0	18.9	6.4	110.0*	3.8	-18.9
Cc1cc(C)c(N(C(=O)c2csnn2)C(C(=O)NC(C)(C)C)c2ccncc2)c(C)c1 (centres undefined)	105.0	-11.2	0.8	-0.8	-0.6	11.2
COCCNC(=O)c1c(N)n(CCCn2ccnc2)c2nc3ccccc3nc12	103.0	1.1	-0.1	52.6*	0.0	/
CCc1cccc(NC(=O)Cn2c(=O)n(CCC(=O)NCC3CCCO3)c(=O)c3cc(OC)c(OC)cc32)c1 (centres undefined)	98.0	-378.9	-1.1	2.4	-0.7	378.9*
COCCN1C(=O)/C(=C/c2ccc(Oc3ccc([N+](=O)[O-])cn3)c(OC)c2)SC1=Nc1ccccc1	100.0	50.9	-1.4	-1.3	-0.9	-50.9
